Experimental data reported in ChEMBL document CHEMBL2177092, “Phosphoramidate ProTides of the anticancer agent FUDR successfully deliver the preformed bioactive monophosphate in cells and confer advantage over the parent nucleoside” (J Med Chem, 2011).

test system: not listed separately; experiment: Cytostatic activity against mouse L1210/0 cells after 48 hrs by cell counting; type: functional, cell-based; conditions: L1210/0, 48 h; call rule not given here
How it was run: (§1)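 Suspension leukemia cells in DMEM with 10% FBS, 10 mM Hepes and 1 mM sodium pyruvate at 37 °C under 5% CO2. Seeded at 60 000 cells/well with graded compound levels. Grown 48 h (L1210) or 72 h (CEM), then counted by Coulter counter. Mean ± SD of two to four independent experiments.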

Row | SMILES | IC50 [µM]
1 | CCOC(=O)[C@H](C)NP(=O)(OC[C@H]1O[C@@H](n2cc(F)c(=O)[nH]c2=O)C[C@@H]1O)Oc1cccc2ccccc12 (mixture of isomers) | 0.028
2 | C[C@H](NP(=O)(OC[C@H]1O[C@@H](n2cc(F)c(=O)[nH]c2=O)C[C@@H]1O)Oc1ccccc1)C(=O)OC1CCCCC1 (mixture of isomers) | 0.032
3 | COC(=O)[C@H](C)NP(=O)(OC[C@H]1O[C@@H](n2cc(F)c(=O)[nH]c2=O)C[C@@H]1O)Oc1ccccc1 (mixture of isomers) | 0.04

test system: HeLa; experiment: Cytostatic activity against thymidine-kinase deficient human HeLa cells […]; type: functional, cell-based; conditions: not given

Row | SMILES | IC50 [µM]
4 | CCOC(=O)[C@H](C)NP(=O)(OC[C@H]1O[C@@H](n2cc(F)c(=O)[nH]c2=O)C[C@@H]1O)Oc1cccc2ccccc12 (mixture of isomers) | 2.8
5 | C[C@H](NP(=O)(OC[C@H]1O[C@@H](n2cc(F)c(=O)[nH]c2=O)C[C@@H]1O)Oc1ccccc1)C(=O)OC1CCCCC1 (mixture of isomers) | 5.9
6 | COC(=O)[C@H](C)NP(=O)(OC[C@H]1O[C@@H](n2cc(F)c(=O)[nH]c2=O)C[C@@H]1O)Oc1ccccc1 (mixture of isomers) | 4.7

test system: L1210; experiment: Cytostatic activity against thymidine-kinase deficient mouse L1210 cells after 48 hrs by cell counting; type: functional, cell-based; conditions: L1210, 48 h; how it was run: as §1

Row | SMILES | IC50 [µM]
7 | CCOC(=O)[C@H](C)NP(=O)(OC[C@H]1O[C@@H](n2cc(F)c(=O)[nH]c2=O)C[C@@H]1O)Oc1cccc2ccccc12 (mixture of isomers) | 0.36
8 | C[C@H](NP(=O)(OC[C@H]1O[C@@H](n2cc(F)c(=O)[nH]c2=O)C[C@@H]1O)Oc1ccccc1)C(=O)OC1CCCCC1 (mixture of isomers) | 0.14
9 | COC(=O)[C@H](C)NP(=O)(OC[C@H]1O[C@@H](n2cc(F)c(=O)[nH]c2=O)C[C@@H]1O)Oc1ccccc1 (mixture of isomers) | 41

test system: not listed separately; experiment: Stability in DMSO/D2O assessed as parent compound at 5 mg measured after 13 hrs 30 mins by [31P]NMR spectroscopy in presence of human serum; type: ADME; conditions: read-out: Stability
How it was run: (§2)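 Compound (5.0 mg) dissolved in DMSO plus D2O and a control 31P NMR spectrum taken at 37 °C. Previously defrosted human serum then added. Spectra taken every 15 min over 14 h at 37 °C and processed by Lorentz-Gauss deconvolution. Parent and metabolite peaks were tracked by chemical shift.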

Row | SMILES | remaining at 13.5 h [%]
10 | CCOC(=O)[C@H](C)NP(=O)(OC[C@H]1O[C@@H](n2cc(F)c(=O)[nH]c2=O)C[C@@H]1O)Oc1cccc2ccccc12 (mixture of isomers) | 96

test system: L1210; experiment: Ratio of IC50 for thymidine-kinase deficient mouse L1210 cells to IC50 for mouse L1210/0 cells after 48 hrs by cell counting; type: functional; conditions: not given
How it was run: (§3)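 Murine L1210/0 cells were compared with L1210/TK cells, selected for resistance to 5-bromo-2'-dUrd, and with L1210.Hyor cells, chronically infected with Mycoplasma hyorhinis. Cells were grown in DMEM with 10% FBS, 10 mM Hepes and 1 mM pyruvate at 37 °C and 5% CO2, then seeded at 60 000 cells/well with compound. They were Coulter-counted after 48 h. […] Mean of 2–4 experiments.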

Row | SMILES | Ratio IC50
11 | COC(=O)[C@H](C)NP(=O)(OC[C@H]1O[C@@H](n2cc(F)c(=O)[nH]c2=O)C[C@@H]1O)Oc1ccccc1 (mixture of isomers) | 2000

test system: L1210; experiment: Ratio of IC50 for Mycoplasma hyorhinis-infected mouse L1210 cells to IC50 for mouse L1210/0 cells after 48 hrs by cell counting; type: functional; conditions: not given; how it was run: as §3

Row | SMILES | Ratio IC50
12 | CCOC(=O)[C@H](C)NP(=O)(OC[C@H]1O[C@@H](n2cc(F)c(=O)[nH]c2=O)C[C@@H]1O)Oc1cccc2ccccc12 (mixture of isomers) | 3.4
13 | C[C@H](NP(=O)(OC[C@H]1O[C@@H](n2cc(F)c(=O)[nH]c2=O)C[C@@H]1O)Oc1ccccc1)C(=O)OC1CCCCC1 (mixture of isomers) | 1.25
14 | COC(=O)[C@H](C)NP(=O)(OC[C@H]1O[C@@H](n2cc(F)c(=O)[nH]c2=O)C[C@@H]1O)Oc1ccccc1 (mixture of isomers) | 22

test system: HeLa; experiment: Ratio of IC50 for thymidine-kinase deficient human HeLa cells to IC50 for human HeLa cells by cell counting; conditions: not given

Row | SMILES | Ratio IC50
15 | COC(=O)[C@H](C)NP(=O)(OC[C@H]1O[C@@H](n2cc(F)c(=O)[nH]c2=O)C[C@@H]1O)Oc1ccccc1 (mixture of isomers) | 15

test system: L1210; experiment: Ratio of FUDR IC50 to compound IC50 for thymidine-kinase deficient mouse L1210 cells after 48 hrs by cell counting; type: functional; conditions: not given

Row | SMILES | Ratio IC50
16 | C[C@H](NP(=O)(OC[C@H]1O[C@@H](n2cc(F)c(=O)[nH]c2=O)C[C@@H]1O)Oc1ccccc1)C(=O)OC1CCCCC1 (mixture of isomers) | 21

test system: not listed separately; experiment: Drug metabolism in DMSO/D2O assessed as metabolite 5-Fluoro-2'deoxyuridine 5'-O-[(L-Alaninyl)]phosphate formation at 5 mg measured after 11 hrs 30 mins by [31P]NMR spectroscopy in presence of human serum; type: ADME; conditions: not given; how it was run: as §2

Row | SMILES | Drug metabolism
17 | CCOC(=O)[C@H](C)NP(=O)(OC[C@H]1O[C@@H](n2cc(F)c(=O)[nH]c2=O)C[C@@H]1O)Oc1cccc2ccccc12 (mixture of isomers) | Active

test system: CCRF-CEM; experiment: Cytostatic activity against thymidine-kinase deficient human CEM cells after 72 hrs by cell counting; type: functional, cell-based; conditions: not given; how it was run: as §1

Row | SMILES | IC50 [µM]
18 | CCOC(=O)[C@H](C)NP(=O)(OC[C@H]1O[C@@H](n2cc(F)c(=O)[nH]c2=O)C[C@@H]1O)Oc1cccc2ccccc12 (mixture of isomers) | 1.6
19 | C[C@H](NP(=O)(OC[C@H]1O[C@@H](n2cc(F)c(=O)[nH]c2=O)C[C@@H]1O)Oc1ccccc1)C(=O)OC1CCCCC1 (mixture of isomers) | 1.2
20 | COC(=O)[C@H](C)NP(=O)(OC[C@H]1O[C@@H](n2cc(F)c(=O)[nH]c2=O)C[C@@H]1O)Oc1ccccc1 (mixture of isomers) | 35

test system: not listed separately; experiment: Drug metabolism in DMSO/D2O assessed as metabolite 5-Fluoro-2'-deoxyuridine-5'-O-[1-naphthyl(L-alaninyl)]phosphate formation at 5 mg measured after 6 hrs 45 mins by [31P]NMR spectroscopy in presence of human serum; type: ADME; conditions: not given; how it was run: as §2

Row | SMILES | Drug metabolism
21 | CCOC(=O)[C@H](C)NP(=O)(OC[C@H]1O[C@@H](n2cc(F)c(=O)[nH]c2=O)C[C@@H]1O)Oc1cccc2ccccc12 (mixture of isomers) | Active

test system: HeLa; experiment: Cytostatic activity against human HeLa cells […] by cell counting; type: functional, cell-based; conditions: not given

Row | SMILES | IC50 [µM]
22 | CCOC(=O)[C@H](C)NP(=O)(OC[C@H]1O[C@@H](n2cc(F)c(=O)[nH]c2=O)C[C@@H]1O)Oc1cccc2ccccc12 (mixture of isomers) | 0.22
23 | C[C@H](NP(=O)(OC[C@H]1O[C@@H](n2cc(F)c(=O)[nH]c2=O)C[C@@H]1O)Oc1ccccc1)C(=O)OC1CCCCC1 (mixture of isomers) | 0.18
24 | COC(=O)[C@H](C)NP(=O)(OC[C@H]1O[C@@H](n2cc(F)c(=O)[nH]c2=O)C[C@@H]1O)Oc1ccccc1 (mixture of isomers) | 0.28

test system: L1210; experiment: Cytostatic activity against Mycoplasma hyorhinis-infected mouse L1210 cells after 48 hrs by cell counting; type: functional, cell-based; conditions: L1210, 48 h; how it was run: as §1

Row | SMILES | IC50 [µM]
25 | CCOC(=O)[C@H](C)NP(=O)(OC[C@H]1O[C@@H](n2cc(F)c(=O)[nH]c2=O)C[C@@H]1O)Oc1cccc2ccccc12 (mixture of isomers) | 0.095
26 | C[C@H](NP(=O)(OC[C@H]1O[C@@H](n2cc(F)c(=O)[nH]c2=O)C[C@@H]1O)Oc1ccccc1)C(=O)OC1CCCCC1 (mixture of isomers) | 0.04
27 | COC(=O)[C@H](C)NP(=O)(OC[C@H]1O[C@@H](n2cc(F)c(=O)[nH]c2=O)C[C@@H]1O)Oc1ccccc1 (mixture of isomers) | 0.87

test system: CCRF-CEM; experiment: Cytostatic activity against human CEM/0 cells after 72 hrs by cell counting; type: functional, cell-based; conditions: not given
How it was run: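 Suspension leukemia cells in DMEM with 10% FBS, 10 mM Hepes and 1 mM sodium pyruvate at 37 °C under 5% CO2. Seeded at 60 000 cells/well with graded compound levels. Grown 48 h (L1210) or 72 h (CEM), then counted by Coulter counter. […] Mean ± SD of two to four independent experiments.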

Row | SMILES | IC50 [µM]
28 | CCOC(=O)[C@H](C)NP(=O)(OC[C@H]1O[C@@H](n2cc(F)c(=O)[nH]c2=O)C[C@@H]1O)Oc1cccc2ccccc12 (mixture of isomers) | 0.25
29 | C[C@H](NP(=O)(OC[C@H]1O[C@@H](n2cc(F)c(=O)[nH]c2=O)C[C@@H]1O)Oc1ccccc1)C(=O)OC1CCCCC1 (mixture of isomers) | 0.17
30 | COC(=O)[C@H](C)NP(=O)(OC[C@H]1O[C@@H](n2cc(F)c(=O)[nH]c2=O)C[C@@H]1O)Oc1ccccc1 (mixture of isomers) | 0.7
